Assay outcomes from PubChem BioAssay.
Efflux pump inh: antifungal efflux pump inhibition, Nile Red retention; inhibition, % at 10 µM; hit rate 0.44% among 330,000; S. cerevisiae Candida pump triplex;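 active means plate passing quality check with inhibition over a set limit, or well fluorescence over plate mean plus 4 SD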;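 further: Nile Red retained in pooled yeast measured as flow cytometry median fluorescence; 0% = buffer negative control and 100% = Enniatin B positive control; higher means more Nile Red kept so more efflux inhibition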
Cardiac RTF inh: cardiac RTF calcium desensitization; IANBD-labeled cardiac RTF, Ca2+ fluorescence; P19429+P45379; AID 493244; hit rate 0.12% among 340,000; inhibition, % at 7.15 µM;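 active means inhibition above the mean inhibition of all tested compounds plus 3 SD, cut at about 17% in these data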;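 further: assay run at fixed EC70 calcium of 1.6 mM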
ARNT-TACC3 inh: disrupts binding between human ARNT and TACC3; hit rate 0.66% among 390,000; AlphaScreen His-ARNT PAS-B/GST-TACC3 binding, luminescence; TACC3 fragment carries E629A point mutation; Q9Y6A5; AID 623870; inhibition, % at 9.99 µM;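 active means mean inhibition of replicates at least 50% and at least half of replicates each reaching 50%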;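 further: 0% = complete ARNT plus TACC3 wells and 100% = ARNT alone without TACC3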
SUMO Mot1 rescue: inhibitors of SUMOylation pathway: yeast Mot1-301 growth rescue | S. cerevisiae Mot1-301 growth rescue, ATP luminescence, 38.5C; percent above DMSO median, 100 means doubled | growth rescue, % at 18.8 µM | hit rate 1% among 320,000 | AID 2716;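 active means every valid replicate shows activation above 250% relative to neutral control wells; inactive means the rest, any valid replicate at or below 250%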;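 further: OY570 slx delta 5 strain wells were the positive control but not used for scaling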
RTF Ca sens act: increases calcium sensitivity of human cardiac regulated thin filaments. hit rate 0.24% among 340,000. P19429+P45379. IANBD-labeled TnC RTF fluorescence at EC20 calcium; 0% EC20 calcium, 100% full calcium. activation, % at 7.2 µM;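 active means activation above the mean over all tested compounds plus 3 SD, cut at about 30% in these data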;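 further: rise in fluorescence read as greater calcium sensitivity of cardiac thin filaments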
UCH37 DUB inh: human UCH37 deubiquitinating enzyme inhibition. purified proteasome/UCH37, Ub-AMC cleavage fluorescence. inhibition, % (test concentration not listed). AID 588478. hit rate 0.33% among 330,000. Q9Y5K5;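 active means mean inhibition over replicate wells above about 20%, limit read from the data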;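 further: 0% = compound-free wells with enzyme and 100% = wells lacking proteasome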
Target sequence (Q9Y5K5 whole entry, looked up): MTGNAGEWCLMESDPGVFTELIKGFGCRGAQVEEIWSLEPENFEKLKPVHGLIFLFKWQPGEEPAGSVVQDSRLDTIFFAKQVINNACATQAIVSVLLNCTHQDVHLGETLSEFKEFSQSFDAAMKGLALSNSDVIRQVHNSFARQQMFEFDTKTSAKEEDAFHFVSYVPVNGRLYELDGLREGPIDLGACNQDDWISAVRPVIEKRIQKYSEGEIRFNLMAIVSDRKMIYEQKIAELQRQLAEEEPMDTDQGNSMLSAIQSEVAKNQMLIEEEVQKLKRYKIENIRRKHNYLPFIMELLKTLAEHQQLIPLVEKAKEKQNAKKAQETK
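System: Proteasome-associated human UCH37 deubiquitinase; Input: 0.15 nM proteasome in added enzyme buffer; Also added: Ub-AMC substrate from 1 µM stock; Incubation: 30 min compound-proteasome preincubation then 25 min substrate reaction, room temperature; Detection: fluorescence, ex 355 nm, em 460 nm; Read-out: % inhibition of Ub-AMC cleavage fluorescence; Benchmarks: no-proteasome and no-compound wells.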
Mot1 SUMO dose: SUMO pathway inhibitors in yeast Mot1-301 growth. shares compounds with SUMO Mot1 rescue. S. cerevisiae Mot1-301 galactose growth, ATP luminescence, 24 h; -100 = growth of slx-deleted rescue strain. growth activity, percent, % at 42 µM. 2,300 tested, under 10 active;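 active means Signal drops as the depositor expects, and the fitted half-maximal dose is no more than ten times the top valid tested dose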;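 further: more negative values mean stronger growth rescue toward the control strain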
Active calls of the source: *; . = no result shown; + = active, no number; [ ] = remark or other dose. Hits are enriched below; roughly 2.1% of the tested compounds scored in any of these assays.

SMILES | Efflux pump inh | Cardiac RTF inh | ARNT-TACC3 inh | SUMO Mot1 rescue | RTF Ca sens act | UCH37 DUB inh | Mot1 SUMO dose
O=C1NC2(CCCCO2)CO1 (centres undefined) | 0 | -1 | -9 | 661* | 0 | . | 0
CCC(NC(=O)c1ccccc1NC(=O)c1ccco1)C(=O)NC1CCCCC1 (centres undefined) | 0 | -3 | -4 | 381* | -4 | . | 0
O=C(Nc1ccc(F)cc1)c1ccc(CSc2ccccc2)o1 | 0 | -5 | -5 | + | 1 | 2 | 0
CN(C)c1ccc(NC(=O)CSc2nc(N)c(C(=O)Nc3ccc(N(C)C)cc3)s2)cc1 | 0 | 1 | . | 466* | -5 | . | 0
C(=NN(c1ccccc1)c1ccccc1)c1ccc(N2CCOCC2)s1 | . | . | . | . | . | -3 | .
CCOc1cc(S(=O)(=O)NCc2ccc3c(c2)OCO3)c(C)cc1C | 0 | -8 | . | 701* | -8 | 4 | 0
Cc1cc(C)cc(NS(=O)(=O)c2csc(C(N)=O)c2)c1 | 0 | -1 | -10 | -10 | -4 | 0 | .
COc1cccc(C(=O)NCC(=O)NN=C(C)Cc2ccccc2)c1 | . | . | . | . | . | 2 | .
O=[N+]([O-])c1ccc(Cl)c(C=Nn2c(-c3cccnc3)n[nH]c2=S)c1 | . | . | . | . | . | 4 | .
CSCC[C@H](NC(=O)OC(C)(C)C)C(=O)NN=Cc1cccc2cccnc12 | . | . | . | . | . | -2 | .
COc1ccc(/C=N/NC(=O)c2nnn(-c3nonc3N)c2-c2cccs2)cc1OC | 0 | 3 | 11 | 399* | -6 | . | -1
COc1ccccc1-c1nc2ccccc2nc1-c1ccccc1OC | 0 | -9 | . | 395* | -6 | 0 | 0
CCN(CC(=O)N1CCN(C)CC1)S(=O)(=O)c1ccc(Cl)cc1 | 0 | -6 | 3 | -4 | -6 | 0 | .
CC(=NNC(N)=S)C1=CCC2C3CC[C@H]4CC(O)CC[C@]4(C)C3CC[C@]12C (some centres undefined) | . | . | . | . | . | 3 | .
COc1ccc(NC2=C(C)C(=O)CC2)cc1 | 0 | -3 | -3 | 594* | -4 | 7 | 0
Cc1ccc(C2=NN(S(C)(=O)=O)C(c3cccs3)C2)cc1 (centres undefined) | 0 | -1 | 0 | 241 | -2 | 5 | .
O=C(O)c1ccccc1N=NC(=NNc1cc(S(=O)(=O)O)ccc1O)c1ccccc1 | . | . | . | . | . | 20 | .
CCOC(=O)c1cccc(NC(=O)C2CCCN(S(=O)(=O)c3c(C)nn(C)c3C)C2)c1 (centres undefined) | 0 | -6 | . | -16 | -2 | 2 | .
C=CCN(C(=O)CNC(=O)c1ccco1)C(C(=O)NC1CCCCC1)c1ccc(F)cc1 (centres undefined) | 0 | -7 | -5 | . | 1 | 0 | .
C=CCNC(=S)NNC(=O)C(CC(C)C)CC(C)O (centres undefined) | 0 | -4 | 14 | 11 | 3 | 1 | .
O=c1c(=Cc2ccccc2)sc2nnc(-c3cccs3)n12 | . | . | . | . | . | 3 | .
CCCCc1ccc(NC(=S)NCc2cccs2)cc1 | 0 | -14 | 2 | 573* | 0 | 6 | -1
O=C(N/N=C/c1cc([N+](=O)[O-])ccc1O)Nc1ccccc1 | 0 | -1 | 25 | -3 | 0 | . | .
C(=Nc1nc2ccccc2n1CCN1CCOCC1)c1cccs1 | . | . | . | . | . | -2 | .
COc1ccccc1CNCc1cc(OC)c(OC)c(OC)c1 | 0 | -6 | -6 | + | 5 | 2 | 0
SMILES | Efflux pump inh | Cardiac RTF inh | ARNT-TACC3 inh | SUMO Mot1 rescue | RTF Ca sens act | UCH37 DUB inh | Mot1 SUMO dose
Cn1c(-c2sc3cc(C(F)(F)F)cnc3c2-c2cccs2)n[nH]c1=S | 0 | -2 | -2 | + | 3 | -1 | 0
O=C(O)c1c(C(=O)O)c(-c2ccc(F)cc2)n2c1CCC2 | 0 | 2 | . | 499* | -5 | . | 0
CCCCN(C(=O)C1=COCCO1)c1c(N)n(Cc2ccccc2)c(=O)[nH]c1=O | 0 | 2 | -5 | 521* | -2 | 0 | -1
C=C(C)CSc1nncn1N=Cc1ccc(OC)cc1 | . | . | . | . | . | 2 | .
COc1cc(CO)c(Br)cc1OCC(N)=O | 0 | -2 | . | 70 | 0 | 1 | .
O=C(CSc1nc(=O)n2ccccc2n1)N1CCN(c2ccccc2)CC1 | 0 | -5 | . | 559* | 4 | 4 | 1
COc1ccc(-c2csc(NC(=O)C3CSC4(C)CCC(=O)N34)n2)cc1 (centres undefined) | 0 | -9 | 2 | 391* | 2 | 0 | 1
Cc1nn(-c2ccccc2)c(C)c1-c1cc(C(=O)NN=Cc2cccnc2)[nH]n1 | . | . | . | . | . | 2 | .
Cc1ccccc1-c1nc(CN2CCCC(C(=O)NCc3cccnc3)C2)c(C)o1 (centres undefined) | 0 | -3 | 6 | + | -2 | -3 | 0
CSc1ccc(C=NNC(=O)CC(=O)NC(C)C)cc1 | . | . | . | . | . | -11 | .
Cc1ccc(C)n1-c1ccc(N(C)C)cc1 | 0 | -5 | 14 | + | 1 | 3 | 0
COc1cc(/C=N/n2c(C3CCCCC3)n[nH]c2=S)cc(OC)c1O | 0 | -2 | -6 | 400* | -7 | . | 1
COCc1[nH][nH]c(=O)c1C=Nc1ccc(OC(F)(F)F)cc1 | 0 | -16 | 1 | 801* | -3 | 5 | 0
O=C(NNC(=O)C12CC3CC(CC(C3)C1)C2)c1ccccn1 | 0 | 3 | 75* | 998* | -2 | -1 | 0
Cc1n[nH]c(C)c1S(=O)(=O)N(CC(=O)NC1CCCC1)c1ccc(C(C)C)cc1 | 0 | 4 | 14 | 634* | -2 | 5 | 0[21 µM]
CN1C(=O)N(CC(=O)Nc2nccs2)C(=O)C12CCCCC2 | 0 | 7 | -12 | 81 | 0 | 2 | .
CCOC(=O)COc1nc(-c2ccc(C)cc2)cc(-c2ccco2)c1C#N | 0 | -11 | -2 | 400* | 4 | -54 | 0
CCCCc1nc(C(N)=O)c2[nH]c(=O)n(-c3ccc(OC)c(OC)c3)c2n1 | 0 | 6 | -34 | -17 | -2 | 6 | .
O=c1nc(NN=Cc2ccco2)cn[nH]1 | . | . | . | . | . | 4 | .
O=C(c1ccc(OC2CCN(CCc3ccccc3)CC2)cc1)N1CCCC1 | 0 | -7 | -5 | 608* | 7 | 6 | 0
Cc1ccccc1CN1C(=O)CSC1=NN=Cc1ccco1 | . | . | . | . | . | 5 | .
CC1(C)CC(=O)C2=C(C1)OC(N)=C(C#N)C21C(=O)N(CN2CCOCC2)c2ccccc21 (centres undefined) | 0 | -15 | . | 457* | 2 | 2 | 0
CCOC(=O)N1CCN(C(=O)c2ccc3ccccc3c2)CC1 | 0 | 4 | -8 | 379* | -7 | 1 | 0
Cc1ccccc1NC(=S)N(Cc1ccccn1)Cc1ccccc1Cl | 0 | -3 | -17 | 6 | 0 | 4 | .
COc1ccc(C)cc1S(=O)(=O)N1CCC(C(=O)NCCc2ccccc2)CC1 | 0 | -13 | -14 | 413* | -1 | -1 | 0
